# The RNAGym collection of RNA variant scans (doi:10.1101/gad.245936.114)
# Fewer inactive variants are shown than the library holds.
# B1: tRNA (parent)
# chain: CUCUCGGUAGCCAAGUUGGUUUAAGGCGCAAGACUUUAAUUUAUCACUACGAAAUCUUGAGAUCGGGCGUUCGACUCGCCCCCGGGAGAUUUUUUCCUCGAGCAA
# Variants of: B1
# Test: nonsense suppression (GFP-seq) (ratio to wild type); higher = more function; SUP4oc tRNA, yeast GFP reporter sort-seq
# Summary of the method: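 Sorted GFP/RFP bins of yeast were each Illumina-sequenced with a phred ≥30 cutoff; the cells held a genome-integrated ochre-suppressor tRNA variant from a library with ~3% random mutations, a galactose-driven GFP ochre reporter, and RFP. Culture was in raffinose/galactose medium containing 80 mg/L adenine. Nonsense suppression, termed GFPSEQ, is the median GFP/RFP of the bins weighted by each variant's estimated cell share per bin, relative to the unmutated parent tRNA, for variants reaching ≥100 reads and ≥30 cells.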
row,Variant,nonsense suppression
1,U20C U63G,0.0493
2,G18C A54C G84U,≤ 0.026
3,U17G U55C,0.0769
4,U21A A31G,1.16
5,U22A C75A A89C,≤ 0.026
6,U21G A23C,≤ 0.026
7,U21C,0.954
8,U21G,1.04
9,U21A,1.02
10,U21A A54U U76C,0.751
11,U17G G19U,1.05
12,U17G G19A,0.204
13,U21A A24U,0.184
14,U21A A24C,0.753
15,U21C G61A,0.881
16,U21C C27U,0.154
17,G19A U21G C64U,≤ 0.026
18,U17G C79U,0.764
19,U17G A31G,1.15
20,U17G U63A C75A G85A,1.08
21,U21G G66C,≤ 0.026
22,U21A A87G,0.493
23,U20C A89U,0.0684
24,G19A C64G C68U C82A,≤ 0.026

row,Variant,nonsense suppression
1,U21G G61A C64A C81A,≤ 0.026
2,U21G U55C,0.208
3,U20G C56U,0.148
4,G18C A33G C80G,≤ 0.026
5,U20G U55C,0.849
6,G19U A23U C34A U63G,≤ 0.026
7,G18C G61A,≤ 0.026
8,G19A A23C G85U,≤ 0.026
9,G19C U63C C83A,0.789
10,U17G A33U U63G C68A U71G,≤ 0.026
11,U22A A33U A89C,≤ 0.026
12,U20G G26C,≤ 0.026
13,U20A A60U C79U,0.212
14,G19C C34U U71C C82G,≤ 0.026
15,U20G A33U,0.0902
16,U20G A33G,0.18
17,U21C C56G U70C C75G,≤ 0.026
18,U21A C29A C79U,≤ 0.026
19,U20C G28A U57G C77A,0.813
20,G18A U21G C34U,≤ 0.026
21,U20G G59C C64A G85U,≤ 0.026
22,U20G G85C,0.0271
23,U20G G85U,0.81
24,U17G U63C,0.799

row,Variant,nonsense suppression
1,U21G U22G G28A,0.206
2,U21C G69C,≤ 0.026
3,U21G G28A,1.14
4,U21G G28C,0.211
5,U20A A24U U63A,≤ 0.026
6,G18C G19A A24U,≤ 0.026
7,U22A A23C,0.153
8,U21G A30U,≤ 0.026
9,U21G A30G,0.227
10,G19U U55G,≤ 0.026
11,U21G C83U,0.0839
12,U21A G78C,0.0372
13,U22A G28U A54U U70G A87C,≤ 0.026
14,U20C U55C,0.0996
15,G18U C82U G86C,≤ 0.026
16,U22A A30G,0.677
17,U22A A30U,0.177
18,U21C G25A G26A,≤ 0.026
19,U20C C79U G84U,≤ 0.026
20,G19U G28A,0.0287
21,U21C A24G,0.0906
22,U21C A24U,0.194
23,U20A U35G A60C G69A C82A,≤ 0.026
24,G18U C83A,≤ 0.026

row,Variant,nonsense suppression
1,U21C G32U U58C,≤ 0.026
2,U21C A54U U57C G59A A89G,≤ 0.026
3,G19A A31G,0.0307
4,U21A G66U C80G,0.219
5,G18A A54U,≤ 0.026
6,U20A C75G G85U,0.154
7,U21G U22G,0.571
8,U21G U22C,1.09
9,U20G U63A,1.06
10,U20G U63G,0.495
11,U20C A31G,0.0336
12,U20C A31U,0.0722
13,U20C A54G,0.052
14,U20C A54U,0.62
15,U21A G61U,0.791
16,U20C U57C U58G G61C,≤ 0.026
17,G18C C29U G85A G88A,≤ 0.026
18,U21G C72U C83G,≤ 0.026
19,G19U A60U G73U,≤ 0.026
20,U20C U21A,0.188
21,U20C U21C,1.15
22,G18U A30U G78U,≤ 0.026
23,U17G G32U U55A U57C U76C,≤ 0.026
24,G18A G25U C27U G67C,≤ 0.026

row,Variant,nonsense suppression
1,G19C C27G A30U U55C,≤ 0.026
2,U20C A31C C79A G85C,≤ 0.026
3,U20G A30U,0.444
4,U20C C75U,0.843
5,U20A G78A,0.0977
6,U20C C83G G86A,≤ 0.026
7,U21G U57G,≤ 0.026
8,U21G A33G C34U G65C,≤ 0.026
9,U21C C82U,1.15
10,U20A A74U,0.0745
11,G18A A30U,0.0262
12,G18A A30G,0.0263
13,U20C G85A,0.861
14,U21C C56U,0.174
15,U20A U63C,0.191
16,U20A U63A,0.187
17,U20A U63G,0.106
18,U20C C27G,≤ 0.026
19,U21C A54C U63G C82U,≤ 0.026
20,U17G C75U A87G,0.77
21,U21G G73U,0.026
22,U20C G78U,0.0456
23,U21A U22G U76A C77A G88A,≤ 0.026
24,U20C G28A,0.192

row,Variant,nonsense suppression
1,U20A A31G,0.461
2,U21C U63A,1.12
3,U21C U63G,0.805
4,U21A C75A,0.947
5,G18C G19A G66A,≤ 0.026
6,U20G U55C A74G,≤ 0.026
7,U21G C29U,0.809
8,U21G A87G,0.172
9,U20C C64U,0.0503
10,U21C A31G,1
11,G19U G26C U57C,≤ 0.026
12,U20C C72G,0.063
13,U21C U76C,1.06
14,G19A C34A G59A G73U C82U,≤ 0.026
15,U21A A54U,0.737
16,G19A G26U C27G,≤ 0.026
17,G18C A24C A33U,≤ 0.026
18,U21A G85A,1.06
19,U20C A24C,0.249
20,G18A U55A U58A,≤ 0.026
21,U21A U63G G86A,≤ 0.026
22,U21G G61A,0.237
23,U21G G61U,0.554
24,U21G G61C,0.105

row,Variant,nonsense suppression
1,U17G A33U U63C G65C,≤ 0.026
2,U21A A54C G61A,0.215
3,U21G U76C,0.861
4,U20C C80U,0.036
5,U22A G28A,1.14
6,G19A A33U U71A,≤ 0.026
7,G18U U20G G65C G66C,≤ 0.026
8,U20C A60G,0.0437
9,U17G G66U G69A,≤ 0.026
10,U21G A24U,0.0683
11,U21G A24C,0.493
12,G19C A30U,≤ 0.026
13,G18U G25A G78U,≤ 0.026
14,U21C A60U C68U,1.05
15,U21G C75A,1.06
16,U21G C75G,1.05
17,U20G U21C,0.761
18,U20G U21G,0.75
19,U20G U21A,1.18
20,U21C A23C U71G G78A,≤ 0.026
21,G19C A23C C56G G85U,≤ 0.026
22,U21A G65C U71A G78U,≤ 0.026
23,G19A U63G,0.143
